Published values gathered from unrelated publications.
Each line is one published result; the experiments were not run side by side.
JAK2: Tyrosine-protein kinase JAK2 (JAK2, Homo sapiens, UniProt O60674)
JAK2 JH1: Tyrosine-protein kinase JAK2, JH1 (JAK2, Homo sapiens, UniProt O60674)

`Cc1nn(CC(F)(F)F)cc1Nc1ncc(C2CC2)c(NCc2ccc(S(N)(=O)=O)cc2)n1` gave a remaining activity of 100% (JAK2; enzyme activity, inhibitor, radiometric; 1 µM).
For `CC/C(=N\NC(=O)NCc1cccc(O)c1)c1ccc(O)c(C)c1O`, the inhibition was 1% (JAK2; enzyme activity, inhibitor; 0.1 µM).
`CO[C@@H](C)c1c(Nc2ccc([C@@H](N(C)C(=O)C3CCS(=O)(=O)CC3)C(F)(F)F)cc2)cnc2cc(Cl)nn12` gave a remaining binding of 98% (JAK2 JH1; cell-free assay, competition with immobilised ligand; 1 µM).
For `COc1cc2ncnc(Nc3ccc(Oc4ccccc4)cc3C)c2cc1OC`, the inhibition was -6% (JAK2 JH1; enzyme activity, inhibitor; 1 µM).
The remaining binding of `O=C(NCCCC1CCCCC1)c1ccc(CNC(=O)c2cnn(-c3ccccc3)c2C(F)(F)F)cc1` is reported as 100% (JAK2 JH1; cell-free assay, competition with immobilised ligand; 0.1 µM).
For `Nc1nc(Nc2ccc(S(N)(=O)=O)cc2)nn1C(=O)c1c(F)cccc1F`, the remaining signal was 19.2% (JAK2; cell-free assay; 0.5 µM).
`O=C(NCCCNc1nc(Nc2cccc(NC(=O)N3CCCC3)c2)ncc1C1CC1)C1CCC1` gave a remaining activity of 68% (JAK2; enzyme activity, inhibitor, radiometric; 1 µM).
With `O=C(CSc1nc2nccnc2c(=O)n1CCc1ccccc1)Nc1nccs1` the inhibition was -4% (JAK2; enzyme activity, inhibitor; 10 µM).
With `c1cnn2ncc(-c3ccnc(N4CCC45COC5)n3)c2c1` the remaining signal was 74% (JAK2 JH1; cell-free assay; 1 µM).
For `NS(=O)(=O)c1cc(NC(=O)Cc2ccccc2)ccc1Oc1cccc(Cl)c1`, the remaining binding was 73% (JAK2 JH1; cell-free assay, competition with immobilised ligand; 1 µM).
The activity vs control of `Cc1ccc(C(=O)NCc2ccsc2)cc1C#Cc1cn(C(C)C)c2ncnc(N)c12` is reported as 100% (JAK2; enzyme activity, inhibitor; 1 µM).
`C[C@H](NC(=O)c1cnc2n1[C@](C)(Cc1ccc(C#N)cc1)C(=O)N2c1cc(Cl)c(F)c(Cl)c1)C(=O)NC1(c2ccccn2)CC1` gave a remaining binding of 100% (JAK2 JH1; cell-free assay, competition with immobilised ligand; 1 µM).
The remaining activity of `O=C(NCCCNc1ccnc(Nc2cccc(NC(=O)N3CCCC3)c2)n1)C1CCC1` is reported as 88% (JAK2; enzyme activity, inhibitor, radiometric; 1 µM).
For `Cn1cc(Cl)c2c(Oc3c(F)cc(Nc4cc(Cl)nc(N)n4)cc3F)ccnc21`, the remaining binding was 72% (JAK2 JH1; cell-free assay, competition with immobilised ligand; 0.1 µM).
With `CCCS(=O)(=O)Nc1ccc(F)c(C(=O)c2c[nH]c3ncc(-c4ccc(Cl)cc4)cc23)c1F` the inhibition was less than 10% (JAK2; enzyme activity, inhibitor; 1 µM).
`Cc1ccc(NC(=O)c2ccc(CN3CCN(C)CC3)cc2)cc1Nc1nc(-c2cccnc2)cs1` gave a remaining signal of 96.3% (JAK2; cell-free assay; 0.5 µM).
`CC(=O)Nc1c(C(C)=O)c(=O)n(C)c2nc(-c3ccc(Cl)cc3Cl)c(-c3ccc(Cl)cc3)cc12` gave a remaining binding of 100% (JAK2 JH1; cell-free assay, competition with immobilised ligand; 1 µM).
`Cc1ccc(Nc2nccc(N(C)c3ccc4c(C)n(C)nc4c3)n2)cc1S(N)(=O)=O` gave an inhibition of 12% (JAK2; enzyme activity, inhibitor; 0.3 µM).
